Assay outcomes: PubChem, several laboratories
This is a sample that favours compounds with a hit; in the whole collection about 4.7% have one here.
MrgX1 ag – agonists of human MrgX1 receptor | Q96LB2 | MrgX1-HEK293 cells, Fluo-4 calcium fluorescence, agonist mode; hits give high values | B-score at 10 µM | actives 0.44% (n = 310,000) | AID 588627;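 active = calcium response B-score plate-corrected fluorescence ratio at least 3 library SD, with starting fluorescence B-score inside 5 SD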
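Material: MrgX1-expressing HEK293 cells / Dosing: compound as first of three additions / Incubation: overnight seeding, then 1 h dark dye loading / Signal: Fluo-4 NW calcium fluorescence / Evaluation: B-scored fluorescence response ratio / Benchmarks: positive and negative control wells on each plate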
Cl transport mod – modulates chloride dependent transport by human KCC2 | Q9H2X9 | KCC2 cells, thallium flux FluoZin-2 fluorescence | B-score of Tl+ flux slope (higher = more flux/activation; lower = inhibition) at 10 µM | actives 2.2% (n = 190,000);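 active = thallium flux slope and its plate-corrected score both differing from the plate sample mean at a set confidence after two filtering rounds, in either direction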;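 note: slope of fluorescence scaled to starting intensity during 10 to 20 s after thallium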
RGS4 block – inhibitors of human RGS4; B-score at 10 µM; actives 0.45% (n = 310,000); HEK293 M3R/RGS4 inducible, Fluo-4 calcium flux; hits give high values; triggered by carbachol at its EC20; P49798; AID 463165;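 active = B-score, a plate-corrected calcium signal, over three deviations above library mean, with baseline fluorescence within five deviations of library mean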;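 note: RGS4 expression induced by doxycycline in cells with stable M3 receptor; B-score is computed from the integrated fluorescence ratio over baseline after carbachol; higher B-score means a larger calcium signal and so more RGS4 inhibition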
MrgX1 allo act – allosterically activates human MrgX1 receptor signaling | B-score at 10 µM | actives 0.63% (n = 310,000) | AID 588675 | Q96LB2 | MrgX1-HEK293, Fluo-4 calcium flux, FDSS; hits give high values;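 active = plate-corrected calcium response at least 3 library SD above typical, normal starting fluorescence, not activating the receptor alone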;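 note: compound read alongside a low EC10 to EC30 dose of BAM8-22 agonist; peak minus trough fluorescence over baseline measured at the second addition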
MrgX1 antag – antagonists of human MrgX1 receptor | Q96LB2 | MRGX1-HEK293 calcium flux, Fluo-4, BAM8-22 antagonism; hits give low values | B-score at 10 µM | actives 1.3% (n = 310,000) | AID 588676;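 active = calcium-response B-score plate-corrected more than 3 library SD below zero, starting fluorescence within 5 deviations, no agonist response on first addition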;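 note: peak minus trough fluorescence over baseline after final BAM8-22 challenge near maximal dose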
RGS4 pot – potentiators or activators of RGS4. HEK293 M3R/inducible RGS4, carbachol calcium flux Fluo4; hits give low values. B-score at 10 µM. actives 0.92% (n = 310,000);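 active = B-score of the integrated calcium signal more than 4 SD below the library mean, with starting fluorescence not abnormally high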;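 note: negative B-score means reduced calcium response which marks RGS4 activation or potentiation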
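Assay system: HEK293 FlpIn-TREx cells, stable M3R, doxycycline-inducible RGS4 / Probe or stimulus: carbachol, ECmax concentration / Times: overnight RGS4 induction, 30 min dye load 37 °C, 20 min compound RT / Signal: kinetic calcium fluorescence imaging with Fluo4-AM dye, 2 µM / Measure: Agonist-evoked peak-minus-minimum fluorescence over baseline, integrated ratio, B score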
RGS4 block valid – RGS4 inhibitor validation | shares compounds with RGS4 block | HEK293 M3R/RGS4, carbachol calcium Fluo-4 fluorescence; carbachol added at its EC20; 0 = buffer wells, 100 = carbachol control | calcium response, % at 10 µM | actives 65% (n = 1,700);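 active = duplicate-averaged calcium response above the buffer-only control mean plus 5 SD of those controls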;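 note: integrated fluorescence ratio F max minus min over baseline F0; higher response in RGS4-induced cells means RGS4 inhibition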
RGS4 uninduced – non-induced cell nonspecific activity of RGS4 inhibitors; HEK293 M3R non-induced, carbachol calcium Fluo-4; submaximal (EC20) carbachol stimulus; buffer wells 0%, carbachol control wells 100%; AID 493000; shares compounds with RGS4 block; activity (percent), % at 10 µM; actives 20% (n = 1,900); call rule not given here;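 note: RGS4 induction absent so cells express M3R without RGS4; higher means more calcium signal and flags a non-specific hit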
M3R basal Ca ctr – signal in non-induced cells without carbachol, RGS4 inhibitor counter-screen. shares compounds with RGS4 block. HEK293 M3R/RGS4 non-induced, Fluo-4 calcium, no carbachol; normalised: buffer wells 0%, carbachol wells 100%. calcium response (agonist-mode artifact), % at 10 µM. actives 22% (n = 1,900);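 active = duplicate-averaged calcium rise in uninduced cells above buffer wells' mean plus 5 SD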
* hit, by the source's call; i = inactive; · = no result shown.

SMILES	MrgX1 ag	Cl transport mod	RGS4 block	MrgX1 allo act	MrgX1 antag	RGS4 pot	RGS4 block valid	RGS4 uninduced	M3R basal Ca ctr
CCOC(=O)c1c(NC(=O)COC(=O)c2ccc(O)cc2)sc(C(=O)NC)c1C	i	·	i	i	i	i	·	·	·
O=C(N/C(=C/c1cccc(Br)c1)c1nc(=S)[nH][nH]1)c1ccccc1	i	-0.25	7.2*	i	i	i	45%*	i	96%*
COc1ccc(OC)c(NC(=O)c2cc(S(=O)(=O)N(C)C)ccc2N2CCCC2)c1	i	·	i	i	i	i	·	·	·
CC1(C(=O)N2CCN(Cc3ccccc3Cl)CC2)CC1(Cl)Cl (centres undefined)	i	·	i	i	i	i	·	·	·
Cc1n[nH]c(=O)c2c(NC(=O)CSc3nn(-c4ccccc4)c(=S)s3)oc(C)c12	i	·	i	i	i	i	·	·	·
CC(C)OC(=O)c1nn2c(C(F)(F)F)cc(-c3ccco3)nc2c1Cl	i	0.29	i	i	i	i	·	·	·
N=C1/C(=C/c2cccn2Cc2ccc(F)cc2)C(=O)N=C2SC=CN12	i	1.9	i	i	i	i	·	i	21%*
COc1ccc(CNC(=O)C2CCN(S(=O)(=O)c3c(C)noc3/C=C/N(C)C)CC2)cc1	i	·	i	i	i	i	·	·	·
CNC(=O)c1[nH]cnc1C(=O)Nc1ccccn1	i	0.58	i	i	i	i	i	i	i
CCOC(=O)c1c(C)[nH]c(C)c1S(=O)(=O)N(C)CC(=O)Nc1cccc(C)n1	i	·	i	i	i	i	·	·	·
CS(=O)(=O)c1ccc(-c2csc(-c3cccnc3)n2)cc1	i	·	i	i	i	i	·	·	·
N#Cc1c(-c2ccco2)cc(-c2ccc(F)cc2)nc1N	i	0.32	6.3*	i	i	i	7.0%*	i	24%*
COc1ccc(NC(=O)c2ccccc2N2C(=O)C3C4C=CC(C5CC45)C3C2=O)c(OC)c1 (centres undefined)	i	·	i	i	i	i	·	·	·
COc1ccc(/C=C2\C(=O)ON=C2c2ccccc2)cc1OC	i	·	i	i	i	i	·	i	8.5%*
O=C(Cn1c(C(=O)OCCO)cc2ccccc21)c1ccccc1	i	·	i	i	i	i	·	·	·
Cc1occc1C(=O)N(C)Cc1nc(-c2ccccc2)no1	i	·	i	i	i	i	·	·	·
O=S(=O)(/N=C(/Sc1ccccc1)c1ccccc1)c1ccccc1	i	0.17	13*	i	i	i	16%*	i	22%*
Cc1noc(C)c1COC(=O)c1cccc(S(=O)(=O)N2CCOCC2)c1	i	·	i	i	i	i	·	·	·
Cn1nc(C(F)(F)F)c(-c2ccc(F)cc2)c1NC(=O)c1cccnc1	i	-0.76	i	i	i	i	·	·	·
COc1ccccc1CC(NC(C)=O)C(=O)NC1CCN(S(=O)(=O)c2ccc(NC(C)=O)cc2)CC1 (centres undefined)	i	·	i	i	i	i	i	i	i
O=C1NN(c2ccccc2)C(=O)/C1=C\c1coc2ccc(O)cc2c1=O	27*	-1.6	7.9*	i	i	i	30%*	i	i
Cc1onc(-c2ccccc2)c1C(=O)NCc1ccc2c(c1)OCO2	i	·	i	i	i	i	·	·	·
COc1ccccc1N1CCN(Cc2cn[nH]c2-c2ccc(F)cc2)CC1	i	1.2	i	i	i	i	i	50%*	i
CCOc1c(Br)cc(/C=C2\N=C(C)OC2=O)cc1Br	i	·	4.7*	i	i	i	66%*	37%*	i
COc1ccc(-c2csc(NC(C)c3nc4cc(Cl)c(N5CCCCC5)cc4n3CCOCCO)n2)cc1 (centres undefined)	i	·	i	i	i	i	i	i	i
SMILES	MrgX1 ag	Cl transport mod	RGS4 block	MrgX1 allo act	MrgX1 antag	RGS4 pot	RGS4 block valid	RGS4 uninduced	M3R basal Ca ctr
COc1ccc(C(=O)NCC(=O)N2CCCCC2)cc1OC	i	0.42	i	i	i	i	·	·	·
COc1cccc(N=Nc2ccc(O)c3ncccc23)c1	i	·	i	i	i	i	·	·	·
CCc1ccc(-c2cc(C)no2)cc1S(=O)(=O)NCc1ccccc1OC	i	·	i	i	i	i	·	·	·
O=C(NCCCn1ccnc1)c1ccc(Cl)s1	i	·	i	i	i	i	·	·	·
CN(C(=O)CCN1C(=O)S/C(=C\c2ccccc2)C1=O)C1CCS(=O)(=O)C1 (centres undefined)	i	·	i	i	i	i	·	·	·
COCCNC(=O)c1ccc2c(c1)ncn2-c1cccc(C)c1	i	·	i	i	i	i	·	·	·
Cc1ccc2nc3c(cc2c1)c(NC(=O)c1ccccn1)nn3CC(C)C	i	·	i	i	i	i	·	·	·
Cc1ccc2occ(/C=N/NC(N)=S)c(=O)c2c1	i	0.098	11*	i	i	i	54%*	66%*	i
O=S(=O)(Nc1ccc(N=Nc2ccc(O)c3ccccc23)cc1)c1ccccc1	i	0.76	4.7*	i	i	i	5.5%*	i	i
O=C(CSc1nc(C(F)(F)F)cc(=O)[nH]1)N1CCC(Cc2ccccc2)CC1	i	·	i	i	i	i	·	·	·
Cc1cc(C)c(S(=O)(=O)Nc2cccc(S(=O)(=O)NC3=NCCC3)c2)c(C)c1	i	0.66	4.8*	i	i	i	i	i	i
